Measured values taken from ChEMBL document CHEMBL2412970, “Synthesis and anticancer activity of 2,4-disubstituted furo[3,2-b]indole derivatives” (Eur J Med Chem, 2013).
Active and inactive are the calls of the source. No cut-off for these calls is given here.

Key:
A498 [1] = experiment: Cytotoxicity against human A498 cells assessed as reduction in cell viability at 0.25 uM after 48 hrs by MTT assay relative to control; assay type: functional
SK-OV-3 = experiment: Cytotoxicity against human SKOV3 cells after 48 hrs by sulforhodamine B assay; assay type: functional; conditions: SK-OV-3, 48 h
LOX IMVI = experiment: Cytotoxicity against human LOXIMVI cells after 48 hrs by sulforhodamine B assay; assay type: functional
A498 [2] = experiment: Induction of cell cycle arrest at G2/M phase in human A498 cells assessed as increase in cyclin B1 expression at 0.5 uM after 6 hrs by Western blotting analysis; assay type: functional, cell-based
Method in brief: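 A498 cells exposed to 0.5 µM for 6, 12, 24, 36 or 48 h, then lysed on ice 30 min and spun 12 000g 20 min. Protein measured by Bradford; 20 µg per lane run on 10% SDS-PAGE, transferred to nitrocellulose, probed for cyclin B1 and CDK1, β-actin as loading control; n = 3 independent experiments.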

SNB-75 = experiment: Cytotoxicity against human SNB75 cells after 48 hrs by sulforhodamine B assay; assay type: functional; conditions: SNB-75, 48 h
A498 [3] = experiment: Antitumor activity against human A498 cells xenografted in BALB/cAnN.Cg-Foxn1nu/CrlNarl nude mouse assessed as suppression of tumor growth at 60 mg/kg/day, ip qd administered 5 times a week for 28 days measured every 7 days relative to control; assay type: functional; conditions: route intraperitoneal, read-out: TGI
Method in brief: (§1)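 Male nude mice (18–20 g, 4–6 weeks) were inoculated subcutaneously with A498 cells, 2 × 10⁶ per mouse in 0.1 mL PBS. Once tumors reached 100 mm³, mice were randomized and given ip doses of 30 or 60 mg/kg, 5 times per week for 4 weeks. Body weight and tumor size were recorded every 7 days over 28 days. Volume = 1/2 ([…]).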

MCF7 = experiment: Cytotoxicity against human MCF7 cells after 48 hrs by sulforhodamine B assay; assay type: functional; conditions: MCF7, 48 h
HCT-15 = experiment: Cytotoxicity against human HCT15 cells after 48 hrs by sulforhodamine B assay; assay type: functional; conditions: HCT-15, 48 h
A498 [4] = experiment: Cell cycle arrest in human A498 cells assessed as accumulation at S phase at 0.5 uM after 36 hrs by propidium iodide staining-based flow cytometry (reference value: 15.92 +/- 0.03%); assay type: functional
SW-620 = experiment: Cytotoxicity against human SW620 cells after 48 hrs by sulforhodamine B assay; assay type: functional; conditions: SW-620, 48 h
A498 [5] = experiment: Induction of apoptosis in human A498 cells assessed as increase in Apaf-1 level at 0.5 uM after 6 to 48 hrs by Western blotting analysis; assay type: functional, cell-based
Method in brief: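 A498 cells exposed for 6, 12, 24, 36 or 48 h, then washed in PBS and lysed. Lysates were held on ice for 30 min and spun at 12 000g for 20 min. Supernatant protein was measured by Bradford assay, run on 10% SDS-PAGE and transferred to nitrocellulose. Blots were probed for AIF, Endo G, Apaf-1, cytochrome c, caspase 9 and caspase 3, with β-actin as loading control; n = 3 independent experiments.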

A498 [6] = experiment: Cytotoxicity against human A498 cells assessed as cell shrinkage at 0.5 uM after 24 hrs by phase contrast microscopy; assay type: functional, cell-based
Method in brief: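 A498 cells were plated at 5 × 10⁵ per well and exposed to 0.5 µM for 24 h. Cell rounding and shrinkage were scored by microscopy against untreated control cells.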

OVCAR-4 = experiment: Cytotoxicity against human OVCAR4 cells after 48 hrs by sulforhodamine B assay; assay type: functional; conditions: OVCAR-4, 48 h
A498 [7] = experiment: Cell cycle arrest in human A498 cells assessed as accumulation at G2/M phase at 0.5 uM after 36 hrs by propidium iodide staining-based flow cytometry (reference value: 5.39 +/- 0.01%); assay type: functional
HOP-62 = experiment: Cytotoxicity against human HOP62 cells after 48 hrs by sulforhodamine B assay; assay type: functional; conditions: HOP-62, 48 h
SK-MEL-2 = experiment: Cytotoxicity against human SK-MEL-2 cells after 48 hrs by sulforhodamine B assay; assay type: functional; conditions: SK-MEL-2, 48 h
A498 [8] = experiment: Cell cycle arrest in human A498 cells assessed as accumulation at S phase at 0.5 uM after 24 hrs by propidium iodide staining-based flow cytometry (reference value: 15.92 +/- 0.03%); assay type: functional
UO-31 = experiment: Cytotoxicity against human UO31 cells after 48 hrs by sulforhodamine B assay; assay type: functional; conditions: UO-31, 48 h
KM12 = experiment: Cytotoxicity against human KM12 cells after 48 hrs by sulforhodamine B assay; assay type: functional; conditions: KM12, 48 h
A498 [9] = experiment: Antitumor activity against human A498 cells xenografted in ip dosed BALB/cAnN.Cg-Foxn1nu/CrlNarl nude mouse assessed as suppression of tumor growth administered qd for 5 times a week for 28 days measured every 7 days; assay type: functional, organism-based; method in brief: as §1
A498 [10] = experiment: Induction of apoptosis in human A498 cells assessed as late apoptotic cells at 0.5 uM after 24 hrs by AnnexinV/FITC-propidium iodide staining-based flow cytometry (reference value: 9.6%); assay type: functional
Method in brief: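 Flow cytometry with annexin V-FITC/PI double labeling of A498 cells treated for 12, 24, 36 or 48 h; untreated cells served as the 0 h control. Stained in binding buffer for 15 min at room temperature in the dark, with more binding buffer added just before analysis. Annexin V+/PI− (Q4) counted as early apoptotic and annexin V+/PI+ (Q2) as late apoptotic.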

SF-268 = experiment: Cytotoxicity against human SF268 cells after 48 hrs by sulforhodamine B assay; assay type: functional; conditions: SF-268, 48 h
NCI-H460 = experiment: Cytotoxicity against human NCI-H460 cells after 48 hrs by sulforhodamine B assay; assay type: functional; conditions: NCI-H460, 48 h
SN12C = experiment: Cytotoxicity against human SN12C cells after 48 hrs by sulforhodamine B assay; assay type: functional
OVCAR-8 = experiment: Cytotoxicity against human OVCAR8 cells after 48 hrs by sulforhodamine B assay; assay type: functional; conditions: OVCAR-8, 48 h
A498 [11] = experiment: Cell cycle arrest in human A498 cells assessed as accumulation at sub-G1 phase at 0.5 uM after 36 hrs by propidium iodide staining-based flow cytometry (reference value: 0.10 +/- 0.07%); assay type: functional
A498 [12] = experiment: Cytotoxicity against human A498 cells assessed as reduction in cell viability at 1 uM after 48 hrs by MTT assay relative to control; assay type: functional
[13] = read-out: pLC50 (the source's name) (converted)

OCc1ccc(Cn2c3ccccc3c3oc(CO)cc32)o1
Activity (A498 [1]): 39.5%
GI50 (SK-OV-3): > 100 µM
CC50 (SK-OV-3; [13]): > 100 µM
TGI (SK-OV-3; read-out: pTGI): > 100 µM
GI50 (LOX IMVI): 66.1 µM
CC50 (LOX IMVI; [13]): > 100 µM
TGI (LOX IMVI; read-out: pTGI): > 100 µM
Activity (A498 [2]): Active
GI50 (SNB-75): 46.8 µM
CC50 (SNB-75; [13]): > 100 µM
TGI (SNB-75; read-out: pTGI): > 100 µM
inhibition in vivo at 60 mg/kg/day (A498 [3]): 80%
GI50 (MCF7): 9.33 µM
CC50 (MCF7; [13]): > 100 µM
TGI (MCF7; read-out: pTGI): > 100 µM
GI50 (HCT-15): 87.1 µM
CC50 (HCT-15; [13]): > 100 µM
TGI (HCT-15; read-out: pTGI): > 100 µM
Activity (A498 [4]): 14.33%
GI50 (SW-620): > 100 µM
CC50 (SW-620; [13]): > 100 µM
TGI (SW-620; read-out: pTGI): > 100 µM
Activity (A498 [5]): Active
Activity (A498 [6]): Active
GI50 (OVCAR-4): 4.27 µM
CC50 (OVCAR-4; [13]): > 100 µM
TGI (OVCAR-4; read-out: pTGI): > 100 µM
Activity (A498 [7]): 15.98%
GI50 (HOP-62): > 100 µM
CC50 (HOP-62; [13]): > 100 µM
TGI (HOP-62; read-out: pTGI): > 100 µM
GI50 (SK-MEL-2): > 100 µM
CC50 (SK-MEL-2; [13]): > 100 µM
TGI (SK-MEL-2; read-out: pTGI): > 100 µM
Activity (A498 [8]): 15.98%
GI50 (UO-31): 50.1 µM
CC50 (UO-31; [13]): > 100 µM
TGI (UO-31; read-out: pTGI): > 100 µM
GI50 (KM12): > 100 µM
CC50 (KM12; [13]): > 100 µM
TGI (KM12; read-out: pTGI): > 100 µM
Activity (A498 [9]): Dose-dependent effect
Activity (A498 [10]): 15.6%
GI50 (SF-268): 97.7 µM
CC50 (SF-268; [13]): > 100 µM
TGI (SF-268; read-out: pTGI): > 100 µM
GI50 (NCI-H460): > 100 µM
CC50 (NCI-H460; [13]): > 100 µM
TGI (NCI-H460; read-out: pTGI): > 100 µM
GI50 (SN12C): > 100 µM
CC50 (SN12C; [13]): > 100 µM
TGI (SN12C; read-out: pTGI): > 100 µM
GI50 (OVCAR-8): > 100 µM
CC50 (OVCAR-8; [13]): > 100 µM
TGI (OVCAR-8; read-out: pTGI): > 100 µM
Activity (A498 [11]): 3.16%
Activity (A498 [12]): 19.4%
